Measurements reported in ChEMBL document CHEMBL1833941, “Structural requirement of arylindolylpropenones as anti-bladder carcinoma cells agents” (Bioorg Med Chem, 2011).
pIC50: −log10 of the molar value. Activity calls are given as the source filed them. The calls are words filed in the database; no cut-off is given here.

What was measured:
RT-112 [1] = assay: Antiproliferative activity against human RT112 cells after 48 hrs by MTT assay; type: functional, cell-based; conditions: RT-112, 48 h
Method in brief: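 RT112 bladder carcinoma cells in RPMI 1640 with 10% FCS and 2 mM glutamine, 37 °C, 5% CO2. Seeded 3×10^3 cells/well, treated after 24 h with a concentration series for 48 h; DMSO vehicle control. MTT 3 h at 37 °C, formazan dissolved in DMSO, A570 with 650 nm reference. Survival relative to vehicle (100%); IC50 from dose-response curves; triplicates, three independent experiments.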

RT-112 [2] = assay: Cell cycle arrest in human RT112 cells by accumulation of cells at G2/M phase at 3 uM after 12 hrs by propidium iodide-staining-based flow cytometry (reference value: 14%); type: functional
RT-112 [3] = assay: Cell cycle arrest in human RT112 cells by accumulation of cells at G1 phase at 3 uM after 12 hrs by propidium iodide-staining-based flow cytometry (reference value: 69%); type: functional
RT-112 [4] = assay: Cell cycle arrest in human RT112 cells by accumulation of cells at S phase at 3 uM after 12 hrs by propidium iodide-staining-based flow cytometry (reference value: 17%); type: functional
RT-112 [5] = assay: Cell cycle arrest in human RT112 cells by accumulation of cells at G2+M phase at 3 uM after 24 hrs by propidium iodide-staining-based flow cytometry (reference value: 14%); type: functional
RT-112 [6] = assay: Induction of apoptosis in human RT112 cells assessed as hypodiploid DNA at sub-G1 phase after 48 hrs by propidium iodide-staining-based flow cytometry; type: functional, cell-based
Method in brief: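 Same PI/RNase flow cytometry as the cell cycle work in RT112 cells, with treatment extended to 48 h. Apoptosis scored as a hypodiploid (sub-G1) DNA peak; DMSO vehicle as control.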

RT-112 [7] = assay: Cell cycle arrest in human RT112 cells by accumulation of cells at G2+M phase at 4 uM after 12 hrs by propidium iodide-staining-based flow cytometry (reference value: 14%); type: functional
RT-112 [8] = assay: Cell cycle arrest in human RT112 cells by accumulation of cells at G2+M phase at 4 uM after 24 hrs by propidium iodide-staining-based flow cytometry (reference value: 14%); type: functional

| SMILES | pIC50 (RT-112 [1]) | also measured |
| --- | --- | --- |
| CN1CCN(c2ccccc2/C=C/C(=O)c2cn(C)c3ccccc23)CC1 | 4.58 | – |
| COc1cc(OC)c(/C=C/C(=O)c2cn(C)c3ccccc23)c(OC)c1 | 5.49 | Activity (RT-112 [2]): 74%; Activity (RT-112 [3]): 16%; Activity (RT-112 [4]): inactive; Activity (RT-112 [5]): Active; Activity (RT-112 [6]): Active |
| Cn1cc(/C=C/C(=O)c2cn(C)c3ccccc23)c2ccccc21 | 4.20 | – |
| COc1cc(OC)c(C(=O)/C=C/c2ccc3c(ccn3C)c2)c(OC)c1 | 4.27 | – |
| Cn1cc(C(=O)/C=C/c2ccccc2)c2ccccc21 | 4.51 | – |
| COc1cc(OC)c(/C=C/C(=O)c2cn(C)c3ccc(OC)cc23)c(OC)c1 | 5.51 | Activity (RT-112 [2]): 91%; Activity (RT-112 [3]): 5%; Activity (RT-112 [4]): inactive; Activity (RT-112 [5]): Active; Activity (RT-112 [6]): Active |
| COc1cc(/C=C/C(=O)c2cn(C)c3ccccc23)cc(OC)c1OC | 4.37 | – |
| COc1ccc(/C=C/C(=O)c2cn(C)c3ccccc23)c(OC)c1 | 4.24 | – |
| CN1CCN(c2ccc(/C=C/C(=O)c3cn(C)c4ccccc34)cc2)CC1 | 4.93 | – |
| Cn1cc(C(=O)/C=C/c2ccccc2F)c2ccccc21 | 4.54 | – |
| Cn1ccc2cc(/C=C/C(=O)c3cn(C)c4ccccc34)ccc21 | 5.40 | Activity (RT-112 [7]): 65%; Activity (RT-112 [8]): 34%; Activity (RT-112 [6]): Active |
| CN(C)c1ccc(/C=C/C(=O)c2cn(C)c3ccccc23)cc1 | 5.12 | – |
| COc1cccc(OC)c1/C=C/C(=O)c1cn(C)c2ccccc12 | 4.32 | – |
| Cn1cc(C(=O)/C=C/c2c(Cl)cccc2Cl)c2ccccc21 | 5.11 | – |
| COc1cc(OC)c(/C=C/C(=O)c2cn(C)c3ccc(C(=O)O)cc23)c(OC)c1 | 4.06 | – |
